Measurements: ChEMBL document CHEMBL2146441, “2,6-Disubstituted imidazo[2,1-b][1,3,4]thiadiazoles: search for anticancer agents” (2012)

Key:
Format in all cases: functional
IGROV-1 [1] = assay: Cytotoxicity against human IGROV1 cells assessed as cell growth at 10^-7 M after 48 hrs by SRB assay; settings: IGROV-1, 48 h, read-out: Activity
U-251 = assay: Growth inhibition of human U251 cells after 48 hrs by SRB assay; settings: U-251, 48 h
How it was run: (§1)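 Adherent NCI-60 lines grown in RPMI 1640 with 5% FBS, seeded at 5000–40,000 cells/well, and preincubated 24 h at 37 °C, 5% CO2. Compound, stocked in DMSO, given either once at 10^-5 M or at five 10-fold dilutions for 48 h. Cells fixed with cold TCA (final 10%), stained with 0.4% SRB, and read at 515 nm. GI50 taken as 50% reduction in net protein increase versus time-zero and control plates.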

OVCAR-3 = assay: Cytotoxicity against human OVCAR3 cells assessed as cell growth at 10^-7 M after 48 hrs by SRB assay; settings: OVCAR-3, 48 h, read-out: Activity
DU-145 = assay: Growth inhibition of human DU145 cells after 48 hrs by SRB assay; settings: DU-145, 48 h
How it was run: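 Same 48 h NCI-60 five-dose SRB protocol. Adherent lines were fixed with cold TCA at 10% final; suspension lines such as CCRF-CEM were fixed with 16% final TCA. Stain was 0.4% SRB in 1% acetic acid for 10 min, solubilized in 10 mM Tris base and read at 515 nm. GI50 came from log concentration–growth curves, solving [(Ti−Tz)/(C−Tz)]×100 = 50.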

SF-539 [2] = assay: Cytotoxicity against human SF539 cells assessed as cell growth at 10^-7 M after 48 hrs by SRB assay; settings: SF-539, 48 h, read-out: Activity
NCI-H460 = assay: Cytotoxicity against human NCI-H460 cells assessed as cell growth at 10^-7 M after 48 hrs by SRB assay; settings: NCI-H460, 48 h, read-out: Activity
HT-29 = assay: Cytotoxicity against human HT-29 cells assessed as cell growth at 10^-7 M after 48 hrs by SRB assay; settings: HT-29, 48 h, read-out: Activity
How it was run: (§2)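 NCI-60 five-dose screen. Cells were grown in RPMI 1640 with 5% FBS and seeded at 5000–40,000 cells/well according to doubling time. They were pre-incubated 24 h at 37 °C in 5% CO₂, and time-zero (Tz) plates were TCA-fixed at drug addition. Five 10-fold dilutions of DMSO stock were applied for 48 h. Read-out was SRB staining, 515 nm absorbance, with percent growth calculated versus Tz and untreated control.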

LOX IMVI [3] = assay: Cytotoxicity against human LOXIMVI cells assessed as cell growth at 10^-7 M after 48 hrs by SRB assay; settings: read-out: Activity
COLO = assay: Cytotoxicity against human COLO […] cells assessed as cell growth at 10^-8 M after 48 hrs by SRB assay; settings: read-out: Activity
How it was run: (§3)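 NCI-60 screen: lines kept in RPMI 1640 with 5% FBS, seeded at 5000–40,000 cells/well by doubling time, preincubated 24 h at 37 °C in 5% CO2. Time-zero plates TCA-fixed at drug addition. DMSO stocks diluted in medium, 48 h exposure. Fixation in cold TCA (final 10% adherent, 16% suspension), 0.4% SRB stain, solubilised in 10 mM Tris base, A515. Percent growth computed against control and time-zero.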

A549 = assay: Cytotoxicity against human A549 cells assessed as cell growth at 10^-8 M after 48 hrs by SRB assay; settings: A549, 48 h, read-out: Activity; how it was run: as §3
SNB-75 = assay: Cytotoxicity against human SNB75 cells assessed as cell growth at 10^-7 M after 48 hrs by SRB assay; settings: SNB-75, 48 h, read-out: Activity
SR = assay: Cytotoxicity against human SR cells assessed as cell growth at 10^-4 M after 48 hrs by SRB assay; settings: read-out: Activity
SF-539 [4] = assay: Growth inhibition of human SF539 cells after 48 hrs by SRB assay; settings: SF-539, 48 h; how it was run: as §1
Malme-3M = assay: Growth inhibition of human MALME-3M cells after 48 hrs by SRB assay; settings: for CC50: read-out: LC50 (the source's name); how it was run: as §1
HOP-92 = assay: Growth inhibition of human HOP92 cells after 48 hrs by SRB assay; settings: HOP-92, 48 h; for CC50: read-out: LC50 (the source's name); how it was run: as §1
SN12C [5] = assay: Cytotoxicity against human SN12C cells assessed as cell growth at 10^-5 M after 48 hrs by SRB assay; settings: read-out: Activity
MDA-MB-435 = assay: Cytotoxicity against human MDA-MB-435 cells assessed as cell growth at 10^-6 M after 48 hrs by SRB assay; settings: MDA-MB-435, 48 h, read-out: Activity
SN12C [6] = assay: Cytotoxicity against human SN12C cells assessed as cell growth at 10^-7 M after 48 hrs by SRB assay; settings: read-out: Activity
NCI-H522 = assay: Cytotoxicity against human NCI-H522 cells assessed as cell growth at 10^-7 M after 48 hrs by SRB assay; settings: NCI-H522, 48 h, read-out: Activity
SK-MEL-28 = assay: Growth inhibition of human SK-MEL-28 cells after 48 hrs by SRB assay; settings: SK-MEL-28, 48 h; for CC50: read-out: LC50 (the source's name); how it was run: as §1
HL-60 = assay: Cytotoxicity against human HL60 cells assessed as cell growth at 10^-5 M after 48 hrs by SRB assay; settings: HL-60, 48 h, read-out: Activity; how it was run: as §2
SF-539 [7] = assay: Cytotoxicity against human SF539 cells assessed as cell growth at 10^-6 M after 48 hrs by SRB assay; settings: SF-539, 48 h, read-out: Activity
IGROV-1 [8] = assay: Growth inhibition of human IGROV1 cells after 48 hrs by SRB assay; settings: IGROV-1, 48 h; for CC50: read-out: LC50 (the source's name); how it was run: as §1
ACHN = assay: Cytotoxicity against human ACHN cells assessed as cell growth at 10^-8 M after 48 hrs by SRB assay; settings: read-out: Activity; how it was run: as §3
SK-OV-3 = assay: Cytotoxicity against human SKOV3 cells assessed as cell growth at 10^-4 M after 48 hrs by SRB assay; settings: SK-OV-3, 48 h, read-out: Activity
LOX IMVI [9] = assay: Growth inhibition of human LOXIMVI cells after 48 hrs by SRB assay; how it was run: as §1
SNB-19 = assay: Cytotoxicity against human SNB19 cells assessed as cell growth at 10^-6 M after 48 hrs by SRB assay; settings: SNB-19, 48 h, read-out: Activity
UO-31 = assay: Cytotoxicity against human UO31 cells assessed as cell growth at 10^-6 M after 48 hrs by SRB assay; settings: UO-31, 48 h, read-out: Activity
[10] = Cytotoxicity against human NCI-ADR-RES cells assessed as cell growth at 10^-6 M after 48 hrs by SRB assay; settings: read-out: Activity

COc1ccc(-c2nn3cc(-c4cccc(N)c4)nc3s2)cc1
growth at 0.1 µM (IGROV-1 [1]): 93%
GI50 (U-251): 7.65 µM
LC50 (U-251): > 100 µM
TGI (U-251): 52.1 µM
growth at 0.1 µM (OVCAR-3): 98%
GI50 (DU-145): 6.79 µM
LC50 (lethal concentration 50) (DU-145): > 100 µM
TGI (DU-145): 31.7 µM
growth at 0.1 µM (SF-539 [2]): 100%
growth at 0.1 µM (NCI-H460): 92%
growth at 0.1 µM (HT-29): 100%
growth at 0.1 µM (LOX IMVI [3]): 92%
growth at 0.01 µM (COLO): 103%
growth at 0.01 µM (A549): 106%
growth at 0.1 µM (SNB-75): 74%
growth at 100 µM (SR): 23%
GI50 (SF-539 [4]): 2.51 µM
LC50 (SF-539 [4]): 48 µM
TGI (SF-539 [4]): 7.83 µM
GI50 (Malme-3M): 1.74 µM
TGI (Malme-3M): 6.5 µM
CC50 (Malme-3M): 47.3 µM
GI50 (HOP-92): 0.114 µM
TGI (HOP-92): 0.989 µM
CC50 (HOP-92): 87.2 µM
growth at 10 µM (SN12C [5]): 36%
growth at 1 µM (MDA-MB-435): 77%
growth at 0.1 µM (SN12C [6]): 91%
growth at 0.1 µM (NCI-H522): 83%
GI50 (SK-MEL-28): 3.76 µM
TGI (SK-MEL-28): 26 µM
CC50 (SK-MEL-28): > 100 µM
growth at 10 µM (HL-60): 19%
growth at 1 µM (SF-539 [7]): 91%
GI50 (IGROV-1 [8]): 2.65 µM
TGI (IGROV-1 [8]): 34.4 µM
CC50 (IGROV-1 [8]): > 100 µM
growth at 0.01 µM (ACHN): 106%
growth at 100 µM (SK-OV-3): -68%
GI50 (LOX IMVI [9]): 3.38 µM
LC50 (lethal concentration, 50% net cell kill) (LOX IMVI [9]): > 100 µM
TGI (LOX IMVI [9]): 29.5 µM
growth at 1 µM (SNB-19): 81%
growth at 1 µM (UO-31): 60%
growth at 1 µM [10]: 85%

COc1ccc(-c2nn3cc(-c4ccc(O)cc4O)nc3s2)cc1
growth at 0.1 µM (IGROV-1 [1]): 94%
GI50 (U-251): 1.7 µM
LC50 (U-251): > 100 µM
TGI (U-251): 4.48 µM
growth at 0.1 µM (OVCAR-3): 98%
GI50 (DU-145): 4.37 µM
LC50 (lethal concentration 50) (DU-145): > 100 µM
TGI (DU-145): > 100 µM
growth at 0.1 µM (SF-539 [2]): 101%
growth at 0.1 µM (NCI-H460): 101%
growth at 0.1 µM (HT-29): 94%
growth at 0.1 µM (LOX IMVI [3]): 94%
growth at 0.01 µM (COLO): 104%
growth at 0.01 µM (A549): 96%
growth at 0.1 µM (SNB-75): 68%
growth at 100 µM (SR): -35%
GI50 (SF-539 [4]): 1.83 µM
TGI (SF-539 [4]): 3.47 µM
GI50 (Malme-3M): 1.32 µM
TGI (Malme-3M): 4.7 µM
CC50 (Malme-3M): > 100 µM
GI50 (HOP-92): 0.231 µM
TGI (HOP-92): 2.68 µM
CC50 (HOP-92): > 100 µM
growth at 10 µM (SN12C [5]): 7%
growth at 1 µM (MDA-MB-435): 76%
growth at 0.1 µM (SN12C [6]): 93%
growth at 0.1 µM (NCI-H522): 84%
GI50 (SK-MEL-28): 2.14 µM
TGI (SK-MEL-28): 12.4 µM
CC50 (SK-MEL-28): > 100 µM
growth at 10 µM (HL-60): 33%
growth at 1 µM (SF-539 [7]): 97%
GI50 (IGROV-1 [8]): 2.23 µM
TGI (IGROV-1 [8]): 37.4 µM
CC50 (IGROV-1 [8]): > 100 µM
growth at 0.01 µM (ACHN): 103%
growth at 100 µM (SK-OV-3): -50%
GI50 (LOX IMVI [9]): 2.58 µM
LC50 (lethal concentration, 50% net cell kill) (LOX IMVI [9]): > 100 µM
TGI (LOX IMVI [9]): 31.4 µM
growth at 1 µM (SNB-19): 85%
growth at 1 µM (UO-31): 68%
growth at 1 µM [10]: 81%
